The values that follow come from ChEMBL document CHEMBL1142230, “Small-molecule activators of RNase L with broad-spectrum antiviral activity” (Proc Natl Acad Sci U S A, 2007).

Series [1] addresses T1, 2-5A-dependent ribonuclease (Homo sapiens, UniProt Q05823).
T1 sequence (Q05823 whole entry): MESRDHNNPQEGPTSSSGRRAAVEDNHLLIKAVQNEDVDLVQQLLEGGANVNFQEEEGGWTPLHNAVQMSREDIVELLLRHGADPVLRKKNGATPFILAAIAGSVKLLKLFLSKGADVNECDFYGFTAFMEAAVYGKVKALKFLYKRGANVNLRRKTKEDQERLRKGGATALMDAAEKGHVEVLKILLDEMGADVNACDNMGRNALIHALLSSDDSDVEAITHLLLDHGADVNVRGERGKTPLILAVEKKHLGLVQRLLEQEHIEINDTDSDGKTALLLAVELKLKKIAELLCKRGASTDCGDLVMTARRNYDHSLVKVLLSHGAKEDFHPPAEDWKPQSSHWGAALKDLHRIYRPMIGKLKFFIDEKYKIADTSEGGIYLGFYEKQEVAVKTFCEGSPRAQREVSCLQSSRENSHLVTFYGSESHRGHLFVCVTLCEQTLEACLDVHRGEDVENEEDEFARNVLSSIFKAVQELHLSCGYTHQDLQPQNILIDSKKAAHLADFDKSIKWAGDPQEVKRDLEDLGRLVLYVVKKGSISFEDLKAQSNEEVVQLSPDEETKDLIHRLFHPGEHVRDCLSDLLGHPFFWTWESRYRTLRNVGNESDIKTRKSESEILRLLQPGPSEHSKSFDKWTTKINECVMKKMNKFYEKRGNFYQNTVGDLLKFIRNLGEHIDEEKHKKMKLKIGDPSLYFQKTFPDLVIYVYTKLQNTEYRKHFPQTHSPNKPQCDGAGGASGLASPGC
Description: Displacement of 5'-phosphorylated, 2',5'-oligoadenylate from human recombinant RNase L assessed as decrease in resonance by surface plasma resonance. The gist of the method: (§1)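 Biotinylated 2-5A immobilized on streptavidin biosensor chips; 10 nM RNase L with varying activator concentrations passed over the chip. Response units recorded over time, and maximum response at equilibrium (Rmax) fitted against concentration by global fit.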

Another series has as its system HeLaS. The experiment in a line: Cytotoxicity against of human HeLaS cells assessed as reduction of cell viability upto 50 uM. In kind it is functional, cell-based. The method, boiled down:
(§2)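 SV40-transformed mouse embryonic fibroblasts or HeLa S cells (10^4/well) treated with compound up to 50 μM for 24 h. MTS reagent added for 3 h at 37°C; absorbance read at 490 nm. Triplicate, with SDs.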

Series [2] has as its target T2, 2-5A-dependent ribonuclease (Homo sapiens) (UniProt Q05823).
T2 sequence (whole entry): T1 sequence (Q05823 whole entry)
Description: Induction of dimerization of human RNaseL at 3 to 12 uM assessed by Western blotting. The method, boiled down: (§3)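 RNase L incubated with 2-5A or activator, with or without the cross-linker dimethyl suberimidate. Oligomeric state (monomer vs dimer) read by SDS/PAGE and Western blot probed with anti-RNase L monoclonal antibody.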

In series [3] the target is T2, 2-5A-dependent ribonuclease (Homo sapiens). The experiment in a line: Induction of dimerization of human RNaseL at 0.06 to 0.25 uM assessed by Western blotting. The method, boiled down: as §3
On the technique in general: A western blot detects proteins with antibodies after separation by electrophoresis.

A short description of series [4]: Cytotoxicity against mouse fibroblast assessed as reduction of cell viability upto 50 uM. The series is classed as cell-based. The gist of the method: as §2
In series [5] the target is T2, 2-5A-dependent ribonuclease (Homo sapiens). Description: Activation of human recombinant RNase L assessed as cleavage of p32-labelled RNA molecule at 25 uM after 30 mins.
In series [6] the target is T1, 2-5A-dependent ribonuclease. Description: Activation of human recombinant Rnase L assessed as cleavage of FRET RNA probe. The method, boiled down: (§4)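 Baculovirus-expressed, FPLC-purified recombinant human RNase L (25 nM) with 100 nM 36-nt 6-FAM/BHQ-1 FRET RNA probe (Km 75 nM) in cleavage buffer: 25 mM Tris·HCl pH 7.4, 100 mM KCl, 10 mM MgCl2, 50 μM ATP, 7 mM 2-mercaptoethanol. 22°C up to 2 h; fluorescence ex 485/em 535 nm. Compounds delivered from DMSO stocks; rescreened without RNase L to remove false positives.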

Series [7] deals with Encephalomyocarditis virus. The experiment in a line: Antiviral activity against encephalomyocarditis virus in wild type mouse fibroblasts assessed as reduction in viral growth. In kind it is functional. The method, boiled down: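 SV40 T antigen-transformed wild-type mouse embryonic fibroblasts were grown in RPMI 1640 with 10% FBS and seeded at 2.5 × 10⁵ cells/well. After 1 h, cells were infected with EMCV strain K (MOI 0.5) in serum-free medium for 1 h, washed with PBS, then fed complete medium containing varied compound amounts. At 12 h, titres were measured by plaque assay on L929 cells, in triplicate.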

In series [8] the target is T2, 2-5A-dependent ribonuclease (Homo sapiens). The experiment in a line: Activation of human recombinant RNaseL at 40 uM assessed as cleavage of FRET RNA probe. The method, boiled down: as §4
Another series has as its system Respirovirus muris. The experiment in a line: Antiviral activity against sendai virus in HeLaS cell assessed as suppression of infection. In kind it is functional, organism-based. The method, boiled down:
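HeLa S cells infected with Sendai virus (Cantell), 20 HA units/ml, in serum-free medium for 90 min. Cells washed and given complete medium with compound doses. Supernatant collected at 24 h; viral genomic RNA quantified by real-time RT-PCR; triplicate.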

The target of series [9] is T2, 2-5A-dependent ribonuclease (Homo sapiens). Description: Activation of human recombinant RNase L assessed as cleavage of FRET RNA probe at 15 mins. The gist of the method:
as §4

The target in series [10] is T1, 2-5A-dependent ribonuclease. The experiment in a line: Binding affinity to human recombinant RNase L. The gist of the method: as §1
For series [11], the system named is Human respirovirus 3. The experiment in a line: Antiviral activity against human parainfluenza virus3 in HeLaS cells expressing wild type RNaseL after 24 hrs by GFP reporter assay. The series is classed as functional. The method, boiled down:
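HeLa S cells, with endogenous wild-type RNase L, were infected with HPIV3/GFP at MOI 1.0. After 90 min, medium was removed and cells were washed twice with PBS. Cells were then incubated in complete medium without compound or with 10, 50 or 100 μM compound. GFP fluorescence was imaged by fluorescence microscopy at 24 h post-infection.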
(In general: In a reporter assay the amount or activity of a reporter protein is the signal.)

In series [12] the test system is Human respirovirus 3. The experiment in a line: Antiviral activity against human parainfluenza virus3 in HeLaM cells expressing wild type RNaseL by plaque assay.
The test system of series [13] is Human respirovirus 3. Description: Antiviral activity against human parainfluenza virus3 in HeLaM cells expressing RNaseL R667A mutant […]. The series is classed as functional. The method, boiled down: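 HeLa M cells expressing R667A RNase L cDNA were grown in DMEM with 10% FBS. They were infected with HPIV3/GFP (MOI 1.0) in serum-free medium for 90 min, washed with PBS, then given complete medium with varied compound amounts. At 24 h, virus was harvested by two freeze–thaw cycles and titred by plaque assay on CV1 cells, in triplicate.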

A further series has as its system XMRV. The experiment in a line: Antiviral activity against human retrovirus XMRV in human DU145 cells assessed as suppression of infection. The series is classed as functional, cell-based. Conditions: Xenotropic MuLV-related virus; DU-145. The gist of the method: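 DU145 cells infected with XMRV for 3 h in FBS-free RPMI 1640 containing 8 μg/ml polybrene, then washed. Treated in triplicate with compound in fresh complete RPMI for 2 d. Reverse transcriptase activity measured in supernatants.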

Activity calls are given as the source filed them. The calls are words filed in the database; no cut-off is given here. Bounds are passed on as bounds.

As usually defined, the Kd is the free concentration of one partner at which half of the binding sites on the other are occupied at equilibrium, for simple one-to-one binding. Broadly, the EC50 is the concentration needed to bring the measured effect to its halfway point.

`CCOC(=O)C1=C(Nc2ccccc2)S/C(=C\c2cccc(O)c2)C1=O`: the dissociation constant Kd in series [1] was 18 µM. The outcome with HeLaS was inactive. Moreover, the outcome (in series [2]; in series [3]; in [5]; in [8]; in the series with Respirovirus muris) was Active. Further, the Activity entry in series [4] is on record as “Not Active”; in series [7], 7. Besides, the EC50 in series [6] was found to be 26 µM.
With `CCOC(=O)C1=C(Nc2ccc(Cl)cc2)S/C(=C\c2cccc(O)c2)C1=O`, the EC50 in series [6] came out at 49 µM.
Consider `CC(=O)c1ccc(NC(=S)NC(NC(=O)Cc2ccccc2)C(Cl)(Cl)Cl)cc1` (stereo not drawn), for which the 50% effective concentration (EC50) in series [6] stood at 79 µM.
Consider `O=c1[nH]c(-c2ccc(O)cc2)nc2sc3c(c12)CCCC3`, for which the 50% effective concentration (EC50) in series [6] stood at 26 µM.
On the same count and under the same terms, next, `COc1ccc(Cl)cc1NC(=O)c1cc2c(C)nn(-c3ccccc3)c2s1`: 48 µM; `CCCCOC(=O)c1ccc(NC(=S)NC(NC(C)=O)C(Cl)(Cl)Cl)cc1` (stereo not drawn): 99 µM.
For `CCCCOC(=O)c1ccc(NC(=S)NC(NC(=O)CC)C(Cl)(Cl)Cl)cc1` (stereo not drawn), the concentration giving a half-maximal response (EC50) in series [6] is 90 µM.
As for `O=c1[nH]c(-c2cccc([N+](=O)[O-])c2)nc2sc3c(c12)CCCC3`, the EC50 in [6] was determined as 22 µM.
Take `Cc1c(Cl)cccc1NC1=NC(=O)/C(=C/c2ccc([N+](=O)[O-])cc2)S1`: the EC50 in series [6] stood at 50 µM.
Turning to `Nc1ncnc2c1ncn2[C@@H]1O[C@H](COP(=O)(O)O[C@@H]2[C@H](O)[C@@H](COP(=O)(O)O[C@@H]3[C@H](O)[C@@H](COP(=O)(O)OP(=O)(O)OP(=O)(O)O)O[C@H]3n3cnc4c(N)ncnc43)O[C@H]2n2cnc3c(N)ncnc32)[C@@H](O)[C@H]1O`, the outcome in series [9], in series [3] and in series [5] was Active.
As to `Nc1ncnc2c1ncn2[C@@H]1O[C@H](CO[P@](=O)(O)O[C@@H]2[C@H](O)[C@@H](CO[P@](=O)(O)O[C@@H]3[C@H](O)[C@@H](CO[P@](=O)(O)O[P@@](=O)(O)OP(=O)(O)O)O[C@H]3n3cnc4c(N)ncnc43)O[C@H]2n2cnc3c(N)ncnc32)[C@@H](O)[C@H]1O`, the Kd was found to be 0.04 nM in series [10] and 0.00022 µM in series [1]. Also, the EC50 in series [6] stood at 0.0005 µM.
In the case of `Cc1ccc(NC2=NC(=O)/C(=C/c3cccc(O)c3)S2)c(Cl)c1`, the EC50 in series [6] is 49 µM.
`O=c1[nH]c(-c2cccc(O)c2)nc2sc3c(c12)CCCC3`: in series [1], the Kd came out at 12 µM. Also, the Activity in the series with Human respirovirus 3 [11] was 5; in series [4] it was “Not Active”; in series [7], 7; with Human respirovirus 3 [13], under 2. In addition, the outcome with HeLaS was inactive. Besides, the result (in [2]; with Human respirovirus 3 [12]; in [5]; in series [8]; in the series with XMRV; in the series on Respirovirus muris) was Active. Moreover, the EC50 in [6] was 22 µM.
